# Screening data deposited in PubChem BioAssay by SRMLSC.
# H69AR inhibit: blocks growth of human H69AR lung tumor cells; H69AR lung tumor viability, ATP luminescence, 72 h; stronger effect = lower value; viability, % at 10 µM; 85,000 tested, 6% active; AID 598;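 active means viability at or below 40%; inactive means viability above 40%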;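 further: multidrug resistant small cell line overexpressing MRP-1 efflux transporter; 100% = mean luminescence of untreated control wells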
# HCT116 bCat-KO: beta-catenin-lacking colon tumor cell growth suppression; 140,000 tested, 1.5% active; viability, % at 10 µM; HCT116 beta-catenin knockout viability, CellTiter-Glo, 60 h; stronger effect = lower value;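 active means viability at or under a set limit, the compound median less 4 SD, cut at about 6% in these data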;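 further: 0% = Hyamine 1622 control at 20 µM and 100% = untreated cell control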
# HUVEC prolif 384: blocks proliferation of human endothelial cells | 86,000 tested, 1.1% active | AID 648 | viability, % at 10 µM (by protocol) | HUVEC proliferation, CellTiter-Glo luminescence, 72 h; stronger effect = lower value;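 active means viability at or below 30%; inactive means viability above 30%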;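 further: 100% = median luminescence of DMSO-only cell control wells on each plate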
# Lung fibro prol: blocks proliferation of human lung fibroblasts; viability, % at 10 µM; 85,000 tested, 1.1% active; AID 719; LL 47 human lung fibroblast viability, ATP luminescence; stronger effect = lower value;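 active means viability at or below 50% in the single dose screen; inactive means viability above 50%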;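 further: compound exposure lasted 72 h before the ATP readout; 100% = median luminescence of untreated cell-only wells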
#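 Signal: luminescent ATP detection, CellTiter-Glo; assay system: LL 47 human lung fibroblasts; input: 1,150 cells/well; incubation: overnight cell rest, 72 h compound treatment at 37 °C; measure: % viability versus median cells-only luminescence; medium: IMEM growth medium with 15% fetal bovine serum; dosing: compound addition at 0.1% DMSO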
# PTEN del growth: PTEN-deleted cell growth suppression; viability, % at 10 µM; HCT116 PTEN-null viability, CellTiter-Glo, 60 h; stronger effect = lower value; 140,000 tested, 1.2% active; AID 827;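 active means viability at or below a set limit, 4 SD under the median of all tested compounds, cut at about 3.7% in these data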;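 further: PTEN knockout HCT116 line with beta catenin targeted HCT116 as companion control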
# Active calls of the source: *; / = no result given. The entries come from a sample that favours hits as a whole.
SMILES,H69AR inhibit,HCT116 bCat-KO,HUVEC prolif 384,Lung fibro prol,PTEN del growth
O=C(Cc1ccccc1)NCC(=O)OCc1ccc([N+](=O)[O-])cc1,/,110,/,/,92
CCOC(=O)c1sc(C)c2c1NC(c1ccc(Cl)cc1)NC2=O (configuration not stated),/,19,/,/,27
Cc1ccccc1Cn1c(=N)n(CC(=O)c2ccc([N+](=O)[O-])cc2)c2ccccc21,/,1.9*,/,/,1.4*
COc1ccc(CCn2c(SCC(=O)Nc3cc(C)on3)nc3ccsc3c2=O)cc1OC,69,71,100,79,71
C/C(=N\NC(=O)c1ccccc1O)C1C(=O)c2ccccc2C1=O,/,4.0*,/,/,5
CC(Oc1ncnc2ccccc12)C(=O)Nc1cccc(S(=O)(=O)N2CCOCC2)c1 (configuration not stated),/,90,/,/,87
Cc1ccc2nc(SCC(=O)Nc3cc(C(F)(F)F)ccc3N3CCOCC3)[nH]c2c1,12*,10,29*,40*,13
CCOC(=O)n1c(=O)n(Cc2c(Cl)cccc2Cl)c2ccccc21,/,69,/,/,67
O=C(Nc1cccnc1)c1ccc(Br)s1,7.5*,88,82,35*,92
CCOC(=O)COc1ccc(S(=O)(=O)Nc2cccc(SC)c2)cc1,105,92,14*,47*,87
O=C(COc1ccc(Cl)cc1Cl)Nc1ccccn1,54,72,45,48*,58
C(=N\c1nc2ccccc2n1Cc1ccccc1)/c1cccs1,99,73,107,86,81
CCOC(=O)N1CCN(C(=O)c2ccc3c(=O)n(Cc4ccc(Cl)cc4)c(=S)[nH]c3c2)CC1,13*,68,53,93,64
COc1ccccc1/C=C/C(=O)NCC(=O)N/N=C/c1cc(Br)ccc1OC,19*,59,72,80,53
COc1ccc(-n2nc(C(=O)NCc3ccco3)c3c4ccccc4n(C)c3c2=O)cc1Cl,25*,67,63,34*,60
CN(C)S(=O)(=O)c1cccc(NC(=O)c2ccc(N3CCOCC3)c([N+](=O)[O-])c2)c1,/,57,/,/,57
COC(=O)c1c(NC(=O)CSc2nc3nc(C)cc(C)n3n2)sc(C)c1C,/,83,/,/,95
COc1ccc(CC(=O)NNc2ncnc3c2cnn3-c2ccc(C)cc2)cc1OC,/,93,/,/,96
CC(C)NS(=O)(=O)c1ccc2c(c1)NCC2,/,95,/,/,99
COc1ccc(/C=C2\CCc3ccccc3C2=O)cc1Cn1cccn1,/,2.9*,/,/,2.2*
COc1ccc(/C=C/C(=O)c2ccccc2)cc1Cn1nnc2ccccc21,/,2.9*,/,/,2.8*
Cc1ccccc1-c1nc(CN2CCC(C(=O)NCCC3=CCCCC3)CC2)c(C)o1,28*,2.4*,4.8*,76,2.4*
COc1cccc(OCc2nc3ccccc3[nH]2)c1,77,95,91,92,78
CC(C)NC(=O)NC(=O)COC(=O)c1cccc(S(=O)(=O)N2CCCCC2)c1,/,85,/,/,100
Cc1cc(Cl)c(S(=O)(=O)N2CCN(c3cccc(C)c3C)CC2)cc1OCC(N)=O,38*,58,88,90,68
SMILES,H69AR inhibit,HCT116 bCat-KO,HUVEC prolif 384,Lung fibro prol,PTEN del growth
Cc1ccc(S(=O)(=O)Nc2cc(C(F)(F)F)ccc2N2CCOCC2)c(C)c1,/,83,/,/,87
COC(=O)c1sc(=S)sc1C(=O)OC,70,105,93,/,93
O=C(c1ccccc1)c1nn(-c2ccccc2)c(=O)cc1C(F)(F)F,/,17,/,/,14
O=C(Cn1cnc2ccccc21)NC(c1ccccc1)c1ccccc1,72,72,82,94,70
CCc1nnc(NC(=O)c2ccc(S(=O)(=O)N(CCOC)CCOC)cc2)o1,66,99,98,98,96
COC(=O)c1ccc2c(c1)N(Cc1nc(-c3ccc(Cl)cc3)oc1C)C(=O)C1CCCN21 (configuration not stated),15*,/,87,96,/
Cc1ccc(Cl)cc1NC(=O)CC(O)(C(F)(F)F)C(F)(F)F,4.5*,23,48,59,16
Cc1cc(NC(=O)CSc2nc3sc(C)c(C)c3c(=O)n2C2CCCC2)no1,15*,89,45,15*,85
Cc1cc(C(=O)CN2C(=O)NC(C)(c3cccc(Br)c3)C2=O)c(C)n1Cc1ccco1 (configuration not stated),87,1.8*,79,87,3.4*
CC(C)SC1=NC(C)(C)C=C(/C=C/c2c(Cl)cccc2Cl)N1,40,14,54,84,14
CC(=O)c1sc(Nc2nc3ccc(F)cc3s2)nc1C,21*,50,57,94,50
COc1ccc(CN=C(C)c2c(C(F)(F)F)[nH]n(-c3nc4ccccc4s3)c2=O)cc1,13*,33,22*,101,38
CN(C)c1ccc(NC2=C(Cl)C(=O)c3ccccc3C2=O)cc1,/,1.6*,/,/,1.5*
COc1ccc2c(CC(=O)Nc3cccc(S(=O)(=O)N4CCOCC4)c3)coc2c1,/,85,/,/,92
CC1(C)CC(=O)c2cc(C(=O)NCc3ccco3)c(=O)n(-c3ccc(Cl)cc3)c2C1,59,88,93,48*,86
O=C(CO/N=C/c1cccc([N+](=O)[O-])c1)Nc1ccc2ccccc2c1,68,96,89,108,104
CCCCOP(=O)(OCCCC)C1(NS(=O)(=O)c2ccccc2)C=CC(=O)c2ccccc21 (configuration not stated),12*,87,34,86,67
CCc1c(C)sc2nc(C(C)C)nc(SCC(=O)N3CCc4ccccc4C3)c12,/,8,/,/,10
COc1cccc2sc(NC(=O)c3ccc(Br)s3)nc12,/,10,/,/,6
O=C(Nc1ccc(F)cc1)c1ccccc1,112,98,101,110,/
CC1=NOC(=O)/C1=C/c1ccc(-c2ccc(Cl)cc2)o1,2.5*,18,56,8.7*,16
O=C(NCC(c1cccs1)N1CCOCC1)c1ccc(Br)o1 (configuration not stated),23*,15,85,64,19
COc1ccc(C(=O)c2ccc(OC)cc2O)c(O)c1,32*,64,90,89,86
N#Cc1ccc(-c2ccc(F)cc2)nc1Oc1ccc(Cl)c(Cl)c1,/,2.0*,/,/,1.7*
CCC(CO)NCc1cc(OC)c(OCC(=O)NCCc2ccccc2)cc1Br (configuration not stated),/,95,/,/,99
Cc1nn(C)cc1C(C(=O)NC1CCCCC1)N(C(=O)Cc1cccs1)c1ccc(Cl)cc1 (configuration not stated),/,76,/,/,68
CCOc1ccc(-c2nc(N)ncc2-c2ccc(OC)cc2)c(O)c1,/,89,/,/,87
Cc1ccccc1NC(=O)c1c(O)c2cccc3c2n(c1=O)CCC3,31*,/,98,92,/
